Experimental data reported in ChEMBL document CHEMBL3045605, “Synthesis and anticancer evaluation of novel 3,5-diaryl-thiazolo[4,5-d]pyrimidin-2-one derivatives” (2013).

How the values were obtained:
Assay type in all cases: functional
[1] = tested on: NCI-H522; assay: Anticancer activity against Homo sapiens (human) NCI-H522 cells assessed as cell growth at 10 uM by SRB assay; details: read-out: Activity
Method in brief: (§1)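 Single-dose screen in the NCI 60-human-tumour-cell-line panel (nine cancer types) at 10−5 M. Cell growth was estimated by sulforhodamine B protein staining and reported as percent growth of treated cells relative to untreated controls.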

[2] = Anticancer activity against Homo sapiens (human) NCI-322M cells assessed as cell growth at 10 uM by SRB assay; details: read-out: Activity; method in brief: as §1
[3] = tested on: EKVX; assay: Anticancer activity against Homo sapiens (human) EKVX cells assessed as cell growth at 10 uM by SRB assay; details: read-out: Activity
Method in brief: (§2)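 NCI 60-cell human tumour panel (nine cancer types) screened at one concentration, 10−5 M. Cell growth estimated by sulforhodamine B protein staining and reported as percent growth of treated cells relative to untreated controls.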

[4] = Anticancer activity against Homo sapiens (human) NCI-322M cells by SRB assay
Method in brief: (§3)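 Five-dose NCI 60-cell-line panel testing at tenfold dilutions from 10−4 to 10−8 M, with growth read by sulforhodamine B protein staining. For each cell line: GI50 is the molar concentration giving half growth inhibition; TGI is total growth inhibition (cytostatic); LC50 is the molar concentration killing 50% of the initial cells (cytotoxic).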

[5] = tested on: MOLT-4; assay: Anticancer activity against Homo sapiens (human) MOLT4 cells by SRB assay; method in brief: as §3
[6] = tested on: CCRF-CEM; assay: Anticancer activity against Homo sapiens (human) CCRF-CEM cells by SRB assay
Method in brief: (§4)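 NCI 60-line panel, five tenfold dilutions from 10−4 to 10−8 M, growth read by sulforhodamine B staining against untreated controls. From the dose–response per line: GI50 (molar concentration giving half growth inhibition), TGI (molar concentration giving total growth inhibition, cytostatic) and LC50 (molar concentration killing 50% of initial cells, cytotoxic).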

[7] = tested on: HL-60(TB); assay: Anticancer activity against Homo sapiens (human) HL-60(TB) cells by SRB assay
Method in brief: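 NCI panel of about 60 human tumour cell lines, tested at five tenfold dilutions from 10−4 to 10−8 M, with sulforhodamine B read-out. GI50 (molar concentration giving half growth inhibition), TGI (total growth inhibition) and LC50 (50% death of initial cells) were calculated for each cell line.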

[8] = tested on: K562; assay: Anticancer activity against Homo sapiens (human) K562 cells assessed as cell growth at 10 uM by SRB assay; details: read-out: Activity; method in brief: as §2
[9] = tested on: CCRF-CEM; assay: Anticancer activity against Homo sapiens (human) CCRF-CEM cells assessed as cell growth at 10 uM by SRB assay; details: read-out: Activity; method in brief: as §2
[10] = tested on: HL-60(TB); assay: Anticancer activity against Homo sapiens (human) HL-60(TB) cells assessed as cell growth at 10 uM by SRB assay; details: read-out: Activity
Method in brief: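 NCI 60-cell-line human tumour panel screen at a single 10−5 M concentration. Cell growth was estimated by sulforhodamine B protein staining. Results are given as percent growth of treated cells relative to untreated controls.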

[11] = tested on: OVCAR-3; assay: Anticancer activity against Homo sapiens (human) OVCAR3 cells by SRB assay; method in brief: as §3
[12] = tested on: IGROV-1; assay: Anticancer activity against Homo sapiens (human) IGROV1 cells by SRB assay; method in brief: as §4
[13] = tested on: SK-MEL-2; assay: Anticancer activity against Homo sapiens (human) SK-MEL-2 cells by SRB assay; method in brief: as §3
[14] = tested on: SNB-19; assay: Anticancer activity against Homo sapiens (human) SNB19 cells by SRB assay; method in brief: as §3
[15] = tested on: SF-539; assay: Anticancer activity against Homo sapiens (human) SF539 cells by SRB assay; method in brief: as §3
[16] = tested on: KM12; assay: Anticancer activity against Homo sapiens (human) KM12 cells by SRB assay; method in brief: as §4
[17] = tested on: HT-29; assay: Anticancer activity against Homo sapiens (human) HT-29 cells by SRB assay; method in brief: as §4
[18] = tested on: HCT-15; assay: Anticancer activity against Homo sapiens (human) HCT15 cells by SRB assay; method in brief: as §4
[19] = tested on: OVCAR-5; assay: Anticancer activity against Homo sapiens (human) OVCAR5 cells assessed as cell growth at 10 uM by SRB assay; details: read-out: Activity; method in brief: as §1
[20] = tested on: OVCAR-3; assay: Anticancer activity against Homo sapiens (human) OVCAR3 cells assessed as cell growth at 10 uM by SRB assay; details: read-out: Activity; method in brief: as §1
[21] = tested on: OVCAR-4; assay: Anticancer activity against Homo sapiens (human) OVCAR4 cells assessed as cell growth at 10 uM by SRB assay; details: read-out: Activity; method in brief: as §1
[22] = tested on: IGROV-1; assay: Anticancer activity against Homo sapiens (human) IGROV1 cells assessed as cell growth at 10 uM by SRB assay; details: read-out: Activity; method in brief: as §2
[23] = tested on: UACC-62; assay: Anticancer activity against Homo sapiens (human) UACC62 cells assessed as cell growth at 10 uM by SRB assay; details: read-out: Activity
Method in brief: (§5)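 NCI 60-cell human tumour panel (leukemia, melanoma, lung, colon, CNS, breast, ovarian, prostate, renal lines) given a single 10−5 M dose. Growth is expressed as percent growth of treated cells relative to untreated controls, with cell growth/viability estimated by sulforhodamine B protein staining.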

[24] = tested on: UACC-257; assay: Anticancer activity against Homo sapiens (human) UACC257 cells assessed as cell growth at 10 uM by SRB assay; details: read-out: Activity; method in brief: as §5
[25] = tested on: SK-MEL-5; assay: Anticancer activity against Homo sapiens (human) SK-MEL-5 cells assessed as cell growth at 10 uM by SRB assay; details: read-out: Activity; method in brief: as §1
[26] = tested on: M14; assay: Anticancer activity against Homo sapiens (human) M14 cells assessed as cell growth at 10 uM by SRB assay; details: read-out: Activity; method in brief: as §2
[27] = tested on: Malme-3M; assay: Anticancer activity against Homo sapiens (human) MALME-3M cells assessed as cell growth at 10 uM by SRB assay; details: read-out: Activity; method in brief: as §2
[28] = tested on: U-251; assay: Anticancer activity against Homo sapiens (human) U251 cells assessed as cell growth at 10 uM by SRB assay; details: read-out: Activity; method in brief: as §5
[29] = tested on: KM12; assay: Anticancer activity against Homo sapiens (human) KM12 cells assessed as cell growth at 10 uM by SRB assay; details: read-out: Activity; method in brief: as §2
[30] = tested on: SW-620; assay: Anticancer activity against Homo sapiens (human) SW620 cells assessed as cell growth at 10 uM by SRB assay; details: read-out: Activity; method in brief: as §5
[31] = tested on: MDA-MB-468; assay: Anticancer activity against Homo sapiens (human) MDA-MB-468 cells by SRB assay; method in brief: as §3
[32] = tested on: MCF7; assay: Anticancer activity against Homo sapiens (human) MCF7 cells by SRB assay; method in brief: as §4
[33] = tested on: SN12C; assay: Anticancer activity against Homo sapiens (human) SN12C cells by SRB assay; method in brief: as §3
[34] = tested on: BT-549; assay: Anticancer activity against Homo sapiens (human) BT549 cells assessed as cell growth at 10 uM by SRB assay; details: read-out: Activity; method in brief: as §2
[35] = tested on: Hs-578T; assay: Anticancer activity against Homo sapiens (human) Hs 578T cells assessed as cell growth at 10 uM by SRB assay; details: read-out: Activity; method in brief: as §2
[36] = tested on: MCF7; assay: Anticancer activity against Homo sapiens (human) MCF7 cells assessed as cell growth at 10 uM by SRB assay; details: read-out: Activity; method in brief: as §2
[37] = tested on: DU-145; assay: Anticancer activity against Homo sapiens (human) DU145 cells assessed as cell growth at 10 uM by SRB assay; details: read-out: Activity; method in brief: as §2
[38] = tested on: PC-3; assay: Anticancer activity against Homo sapiens (human) PC3 cells assessed as cell growth at 10 uM by SRB assay; details: read-out: Activity; method in brief: as §1

## O=c1sc2c(Cl)nc(-c3ccccc3)nc2n1-c1ccccc1
[1]
  growth at 10 µM: -65%
[2]
  growth at 10 µM: 62%
[3]
  growth at 10 µM: 84%
[4]
  GI50: 14.1 µM
[4]; read-out: pTGI (converted)
  TGI: 58.9 µM
[5]
  GI50: 12.9 µM
[6]
  GI50: 3.8 µM
[7]
  GI50: 5.89 µM
[8]
  growth at 10 µM: 19%
[9]
  growth at 10 µM: 23%
[10]
  growth at 10 µM: 38%
[11]
  GI50: 1.78 µM
[11]; read-out: pTGI (converted)
  TGI: 79.4 µM
[12]
  GI50: 1.78 µM
  LC50: 18.2 µM
[12]; read-out: pTGI (converted)
  TGI: 4.79 µM
[13]
  GI50: 9.12 µM
[13]; read-out: pTGI
  TGI: 43.7 µM
[14]
  GI50: 41.7 µM
[15]
  GI50: 11 µM
[16]
  GI50: 81.3 µM
[17]
  GI50: 3.89 µM
[17]; read-out: pTGI (converted)
  TGI: 19.1 µM
[18]
  GI50: 4.68 µM
[19]
  growth at 10 µM: 90%
[20]
  growth at 10 µM: -41%
[21]
  growth at 10 µM: 31%
[22]
  growth at 10 µM: -65%
[23]
  growth at 10 µM: 62%
[24]
  growth at 10 µM: 48%
[25]
  growth at 10 µM: 60%
[26]
  growth at 10 µM: 16%
[27]
  growth at 10 µM: 62%
[28]
  growth at 10 µM: 20%
[29]
  growth at 10 µM: 81%
[30]
  growth at 10 µM: -4%
[31]
  GI50: 3.63 µM
[32]
  GI50: 64.6 µM
[33]
  GI50: 7.41 µM
[34]
  growth at 10 µM: 86%
[35]
  growth at 10 µM: 12%
[36]
  growth at 10 µM: 77%
[37]
  growth at 10 µM: 34%
[38]
  growth at 10 µM: 11%
